{"data": "Results pooled from the literature", "target": "Cytochrome P450 2C19 (CYP2C19, Homo sapiens, UniProt P33261)", "read-out": "enzyme activity", "action": "inhibitor", "note": "Lines come from different studies, so protocols differ."}
{"test system": "liver microsomes", "setting": "10 µM", "endpoint": "inhibition", "value": "2.2%", "Compound": "N=C(N)N1CC=C(c2coc(C(=O)Nc3ccc(C4=CCN(C(=N)N)CC4)c(F)c3)c2)CC1"}
{"test system": "human, liver microsomes", "setting": "2 µM, pH 7.4", "endpoint": "inhibition", "value": "8.8%", "Compound": "O=C(Nc1c2c(cc3c1CCC3)CCC2)NS(=O)(=O)/C=C/c1nccs1"}
{"test": "luciferase", "setting": "10 µM", "endpoint": "inhibition", "value": "102%", "Compound": "COc1ccc(Oc2ccc(CN(Cc3ccccc3)Cc3cnc4nc(N)nc(N)c4n3)cc2)cc1"}
{"test system": "human, liver microsomes", "setting": "100 µM, 20 min", "endpoint": "inhibition", "value": "9.4%", "Compound": "CCc1cc(/C(C)=N/OCc2ccc(C3CCCCC3)c(C(F)(F)F)c2)ccc1CN1CC(C(=O)O)C1"}
{"test system": "liver microsomes", "setting": "10 µM", "endpoint": "inhibition", "value": "28.6%", "Compound": "N=C(N)NCc1ccc(NC(=O)C23CCC(C(=O)Nc4ccc(C5=CCN(C(=N)N)CC5)cc4)(CC2)CC3)cc1"}
{"test": "luciferase", "setting": "10 µM", "endpoint": "inhibition", "value": "-18.1%", "Compound": "Nc1nc(N)c2nc(CNc3ccc(C(=O)N4CCC(C(=O)O)CC4)cc3)cnc2n1"}
{"test system": "human, liver microsomes", "setting": "pH 7.4", "endpoint": "IC50", "value": "100 µM", "Compound": "C[C@@H](c1ccc2nccn2c1)n1nnc2ncc(-c3cnn(C)c3)nc21"}
{"test": "luciferase", "setting": "10 µM", "endpoint": "inhibition", "value": "-11.1%", "Compound": "CCN(Cc1cnc2nc(N)nc(N)c2n1)c1ccc(C(=O)N2CCC(C(=O)OC)CC2)cc1"}
{"test system": "human, liver microsomes", "setting": "10 µM", "endpoint": "inhibition", "value": "< 20%", "Compound": "C=CC(=O)Nc1cc(Nc2nccc(Nc3cc(Cl)c(F)cc3C(C)(C)O)n2)c(OC)cc1N1CC[C@@H](N(C)C)C1"}
